These results are taken from ChEMBL document CHEMBL2062414, “Selected chromone derivatives as inhibitors of monoamine oxidase” (Bioorg Med Chem Lett, 2012).

The structures appear in SMILES notation.

For one data set, the species on record is Homo sapiens. Description: Selectivity ratio of IC50 for recombinant human MAO-A to IC50 for recombinant human MAO-B. Summed up: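 This is a selectivity index for MAO-B, computed as IC50(MAO-A)/IC50(MAO-B). Both IC50s were measured fluorometrically on recombinant human enzymes as kynuramine conversion to 4-hydroxyquinoline, in triplicate.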
Data set [1] addresses T1, Amine oxidase [flavin-containing] A (Homo sapiens, UniProt P21397).
T1 sequence (P21397 whole entry): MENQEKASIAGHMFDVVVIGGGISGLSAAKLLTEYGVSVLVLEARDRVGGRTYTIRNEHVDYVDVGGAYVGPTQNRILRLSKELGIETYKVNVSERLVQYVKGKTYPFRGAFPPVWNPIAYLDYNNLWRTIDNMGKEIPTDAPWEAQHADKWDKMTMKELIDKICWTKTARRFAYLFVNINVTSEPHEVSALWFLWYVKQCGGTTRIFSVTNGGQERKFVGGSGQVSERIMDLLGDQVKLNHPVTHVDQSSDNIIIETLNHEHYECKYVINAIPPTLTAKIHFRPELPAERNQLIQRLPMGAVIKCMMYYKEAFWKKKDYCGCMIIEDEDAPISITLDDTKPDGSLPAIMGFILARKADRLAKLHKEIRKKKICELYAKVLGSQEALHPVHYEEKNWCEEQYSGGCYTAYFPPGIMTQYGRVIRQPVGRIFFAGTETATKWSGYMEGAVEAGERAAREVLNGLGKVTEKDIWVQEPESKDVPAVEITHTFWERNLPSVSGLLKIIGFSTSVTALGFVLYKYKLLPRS
Description: Inhibition of recombinant human MAO-A assessed as inhibition of kynuramine to 4-hydroxyquinoline conversion after 20 mins by fluorometry. Summed up: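 Recombinant human MAO-A was incubated with the mixed MAO-A/B substrate kynuramine. Activity was read fluorometrically as formation of 4-hydroxyquinoline. IC50 values are given as mean ± SD of triplicate determinations.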

Data set [2] deals with T2, Amine oxidase [flavin-containing] B (Homo sapiens, UniProt P27338).
T2 sequence (P27338 whole entry): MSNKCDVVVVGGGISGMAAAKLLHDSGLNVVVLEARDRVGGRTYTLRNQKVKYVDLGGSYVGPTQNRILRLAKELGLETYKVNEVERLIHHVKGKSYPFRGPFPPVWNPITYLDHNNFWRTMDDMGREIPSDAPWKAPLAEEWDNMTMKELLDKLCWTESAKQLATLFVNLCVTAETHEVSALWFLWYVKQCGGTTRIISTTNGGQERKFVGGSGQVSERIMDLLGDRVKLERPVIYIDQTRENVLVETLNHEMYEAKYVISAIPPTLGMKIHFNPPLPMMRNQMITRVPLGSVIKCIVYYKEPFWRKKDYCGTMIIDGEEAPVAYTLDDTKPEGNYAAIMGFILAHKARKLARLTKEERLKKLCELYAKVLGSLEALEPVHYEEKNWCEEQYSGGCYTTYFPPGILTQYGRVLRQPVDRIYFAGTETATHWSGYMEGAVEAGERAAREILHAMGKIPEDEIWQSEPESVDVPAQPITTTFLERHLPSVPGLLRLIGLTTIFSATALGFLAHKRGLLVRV
Description: Inhibition of recombinant human MAO-B assessed as inhibition of kynuramine to 4-hydroxyquinoline conversion after 20 mins by fluorometry.

The target in data set [3] is T2, Amine oxidase [flavin-containing] B. Description: Reversible inhibition of recombinant human MAO-B assessed as recovered enzyme activity measuring residual rate of 4-hydroxyquinoline formation at 10 times IC50 preincubated for 30 mins followed by dilution to 0.1 time IC50 measured after 20 mins.

For `O=C1CC(O)Oc2cccc(OCc3ccc(Br)cc3)c21` (centres undefined), the Ratio IC50 in the data set filed under Homo sapiens worked out at 1.4. For the same compound, the IC50 is 60.6 µM in data set [1] and 44.8 µM in data set [2].

Take `O=c1ccoc2ccccc12` [CHROMONE]: the Ratio IC50 in the data set filed under Homo sapiens came out at 1. Also, the results for the IC50 in data set [1] and in data set [2] were 39.9 µM and 54.9 µM, respectively.

For `CC(=O)c1ccc(OCc2cccc(Br)c2)cc1O`, the Ratio IC50 in the data set listed under Homo sapiens turned out to be 3950. The Activity in data set [3] amounted to 68%.

Regarding `CC(=O)c1c(O)cccc1OCc1ccc(Br)cc1`, in the data set filed under Homo sapiens, the Ratio IC50 came to 53.

For the compound `O=Cc1coc2ccccc2c1=O`, the Ratio IC50 in the data set filed under Homo sapiens is 1. The values for the IC50 in data set [1] and in data set [2] were 28.9 µM and 23.5 µM, respectively.

In the case of `CC(=O)c1cc(OCc2ccc(Br)cc2)ccc1O`, the Ratio IC50 in the data set filed under Homo sapiens stood at 17.

`O=Cc1coc2ccc(OCc3cccc(Br)c3)cc2c1=O`: the Ratio IC50 in the data set filed under Homo sapiens worked out at 595. Also, the half-inhibitory concentration (IC50) came to 2.2 µM in data set [1] and 0.0037 µM in data set [2].

In the case of `O=C(O)c1coc2ccc(OCc3cccc(Br)c3)cc2c1=O`, the Ratio IC50 in the data set listed under Homo sapiens was found to be 371. Besides, the IC50 in data set [1] was determined as 1.04 µM; in data set [2], 0.0028 µM. In data set [3], the Activity came to 68%.

Regarding `CC(=O)c1ccc(OCc2ccc(Br)cc2)cc1O`, the Ratio IC50 in the data set listed under Homo sapiens is 569.

For the compound `CC(=O)c1c(O)cccc1OCc1cccc(Br)c1`, in the data set listed under Homo sapiens, the Ratio IC50 turned out to be 17.

`O=C1CC(O)Oc2ccc(OCc3cccc(Br)c3)cc21` (centres undefined): the 50% inhibitory concentration (IC50) in data set [1] was found to be 1.53 µM. Moreover, in data set [3], the Activity is recorded as 68%.

On to `COC(=O)c1coc2ccc(OCc3cccc(Br)c3)cc2c1=O`, for which the Ratio IC50 in the data set listed under Homo sapiens is 83. The IC50 in data set [1] was 6.46 µM; in data set [2], 0.0774 µM.

With `O=c1ccoc2cccc(OCc3ccc(Br)cc3)c12`, in the data set listed under Homo sapiens, the Ratio IC50 came out at 12. Besides, the concentration for half-maximal inhibition (IC50) in data set [1] turned out to be 52.9 µM; in data set [2], 4.34 µM.

Turning to `CC(=O)c1cc(OCc2cccc(Br)c2)ccc1O`, in the data set filed under Homo sapiens, the Ratio IC50 came to 34.

For `O=c1ccoc2cccc(OCc3ccccc3)c12`, in the data set filed under Homo sapiens, the Ratio IC50 came out at 18. Also, the IC50 in data set [1] is 143 µM; in data set [2], 8.03 µM.

Broadly, the IC50 is the concentration at which inhibition is half-maximal.
